ChEMBL document CHEMBL2021785, “Compounds of Alpinia katsumadai as potential efflux inhibitors in Mycobacterium smegmatis” (2012)
Converted amounts (≈) assume the structure as drawn.

What was measured:
[1] = tested on: Mycolicibacterium smegmatis; test: Antibacterial activity against Mycobacterium smegmatis mc2 155 after 72 hrs by MTT assay; type: functional; conditions: str. MC2 155, 72 h
Procedure, shortened: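 Broth dilution in Mueller-Hinton broth; compounds dissolved in DMSO, two-fold serial dilutions; inoculum adjusted to McFarland 0.5 and diluted to final 5 × 10^5 cfu/mL; cells pre-grown on Columbia blood agar with 5% horse blood, 37 °C, 72 h. Plates incubated 37 °C for 72 h; MIC read after MTT as lowest concentration inhibiting growth.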

[2] = tested on: Mycolicibacterium smegmatis MC2 155; test: Inhibition of Multidrug resistance efflux pump in Mycobacterium smegmatis mc2 155 assessed as modulation of EtBr-mediated antibacterial activity measuring ratio of EtBr MIC to EtBr and compound MIC at 4 mg/L after 72 hrs by MTT assay
Procedure, shortened: (§1)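 Checkerboard-type modulation by broth dilution in MHB with DMSO-dissolved modulators: either modulator held constant (half its MIC) with two-fold serially diluted antibiotic/EtBr, or antibiotic fixed with modulator serially diluted. Final inoculum 5 × 10^5 cfu/mL, 37 °C, 72 h, MTT read-out. Modulation factor quantifies shift in antibiotic/EtBr MIC; FICI assesses combination effect.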

[3] = tested on: Mycolicibacterium smegmatis MC2 155; test: Inhibition of Multidrug resistance efflux pump in Mycobacterium smegmatis mc2 155 assessed as modulation of isoniazid-mediated antibacterial activity measuring ratio of isoniazid MIC to isoniazid and compound MIC at 4 mg/L after 72 hrs by MTT assay; procedure, shortened: as §1
[4] = tested on: Mycolicibacterium smegmatis MC2 155; test: Inhibition of Multidrug resistance efflux pump in Mycobacterium smegmatis mc2 155 assessed as modulation of rifampicin-mediated antibacterial activity measuring ratio of rifampicin MIC to rifampicin and compound MIC at 4 mg/L after 72 hrs by MTT assay; procedure, shortened: as §1
[5] = tested on: Mycolicibacterium smegmatis MC2 155; test: Inhibition of Multidrug resistance efflux pump in Mycobacterium smegmatis mc2 155 assessed as modulation of EtBr-mediated antibacterial activity measuring reduction in MIC at 1/2 of MIC after 72 hrs by MTT assay relative to control; procedure, shortened: as §1
[6] = tested on: Mycolicibacterium smegmatis MC2 155; test: Inhibition of Multidrug resistance efflux pump in Mycobacterium smegmatis mc2 155 assessed as modulation of rifampicin-mediated antibacterial activity measuring reduction in MIC at 1/2 of MIC after 72 hrs by MTT assay relative to control; procedure, shortened: as §1
[7] = tested on: Mycolicibacterium smegmatis MC2 155; test: Inhibition of Multidrug resistance efflux pump in Mycobacterium smegmatis mc2 155 assessed as modulation of EtBr-mediated antibacterial activity measuring ratio of EtBr MIC to EtBr and compound MIC at 64 mg/L after 72 hrs by MTT assay; procedure, shortened: as §1
[8] = tested on: Mycolicibacterium smegmatis MC2 155; test: Inhibition of Multidrug resistance efflux pump in Mycobacterium smegmatis mc2 155 assessed as modulation of isoniazid-mediated antibacterial activity measuring ratio of isoniazid MIC to isoniazid and compound MIC at 64 mg/L after 72 hrs by MTT assay; procedure, shortened: as §1
[9] = tested on: Mycolicibacterium smegmatis MC2 155; test: Inhibition of Multidrug resistance efflux pump in Mycobacterium smegmatis mc2 155 assessed as modulation of ciprofloxacin-mediated antibacterial activity measuring ratio of ciprofloxacin MIC to ciprofloxacin and compound MIC at 64 mg/L after 72 hrs by MTT assay; procedure, shortened: as §1
[10] = tested on: Mycolicibacterium smegmatis MC2 155; test: Inhibition of Multidrug resistance efflux pump in Mycobacterium smegmatis mc2 155 assessed as modulation of ethambutol-mediated antibacterial activity measuring ratio of ethambutol MIC to ethambutol and compound MIC at 64 mg/L after 72 hrs by MTT assay; procedure, shortened: as §1
[11] = tested on: Mycolicibacterium smegmatis MC2 155; test: Inhibition of Multidrug resistance efflux pump in Mycobacterium smegmatis mc2 155 assessed as modulation of rifampicin-mediated antibacterial activity measuring ratio of rifampicin MIC to rifampicin and compound MIC at 64 mg/L after 72 hrs by MTT assay; procedure, shortened: as §1
[12] = tested on: Mycolicibacterium smegmatis MC2 155; test: Inhibition of Multidrug resistance efflux pump in Mycobacterium smegmatis mc2 155 assessed as modulation of EtBr-mediated antibacterial activity measuring fractional inhibitory concentration index at 64 mg/L after 72 hrs by MTT assay; procedure, shortened: as §1
[13] = tested on: Mycolicibacterium smegmatis MC2 155; test: Inhibition of Multidrug resistance efflux pump in Mycobacterium smegmatis mc2 155 assessed as modulation of rifampicin-mediated antibacterial activity measuring fractional inhibitory concentration index at 64 mg/L after 72 hrs by MTT assay; procedure, shortened: as §1
[14] = tested on: Mycolicibacterium smegmatis MC2 155; test: Inhibition of Multidrug resistance efflux pump in Mycobacterium smegmatis mc2 155 assessed as EtBr accumulation measuring relative fluorescence at half the MIC measured for 60 mins by spectrophotometry relative to control
Procedure, shortened: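 Overnight 7H9/ADC culture (37 °C, 100 rpm) centrifuged and resuspended in PBS with 0.05% Tween 80 to OD600 0.4. Cells mixed 1:1 with test solutions containing 0.5 mg/L EtBr and 0.4% glucose, compounds from MIC down to 1/16 MIC. Fluorescence (ex 531/em 590 nm) read every 50 s at 37 °C for 60 min; repeated at least three times.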

[15] = tested on: Mycolicibacterium smegmatis MC2 155; test: Inhibition of Multidrug resistance efflux pump in Mycobacterium smegmatis mc2 155 assessed as inhibition of EtBr efflux measuring normalized fluorescence at half the MIC measured for 60 mins by spectrophotometry relative to control
[16] = tested on: Mycolicibacterium smegmatis MC2 155; test: Inhibition of Multidrug resistance efflux pump in Mycobacterium smegmatis mc2 155 assessed as modulation of ethambutol-mediated antibacterial activity measuring reduction in MIC at 1/2 of MIC after 72 hrs by MTT assay relative to control; procedure, shortened: as §1
[17] = tested on: Mycolicibacterium smegmatis MC2 155; test: Inhibition of Multidrug resistance efflux pump in Mycobacterium smegmatis mc2 155 assessed as modulation of EtBr-mediated antibacterial activity measuring ratio of EtBr MIC to EtBr and compound MIC at 32 mg/L after 72 hrs by MTT assay; procedure, shortened: as §1
[18] = tested on: Mycolicibacterium smegmatis MC2 155; test: Inhibition of Multidrug resistance efflux pump in Mycobacterium smegmatis mc2 155 assessed as modulation of ciprofloxacin-mediated antibacterial activity measuring ratio of ciprofloxacin MIC to ciprofloxacin and compound MIC at 32 mg/L after 72 hrs by MTT assay; procedure, shortened: as §1
[19] = tested on: Mycolicibacterium smegmatis MC2 155; test: Inhibition of Multidrug resistance efflux pump in Mycobacterium smegmatis mc2 155 assessed as modulation of ethambutol-mediated antibacterial activity measuring ratio of ethambutol MIC to ethambutol and compound MIC at 32 mg/L after 72 hrs by MTT assay; procedure, shortened: as §1
[20] = tested on: Mycolicibacterium smegmatis MC2 155; test: Inhibition of Multidrug resistance efflux pump in Mycobacterium smegmatis mc2 155 assessed as modulation of isoniazid-mediated antibacterial activity measuring ratio of isoniazid MIC to isoniazid and compound MIC at 32 mg/L after 72 hrs by MTT assay; procedure, shortened: as §1
[21] = tested on: Mycolicibacterium smegmatis MC2 155; test: Inhibition of Multidrug resistance efflux pump in Mycobacterium smegmatis mc2 155 assessed as modulation of rifampicin-mediated antibacterial activity measuring ratio of rifampicin MIC to rifampicin and compound MIC at 32 mg/L after 72 hrs by MTT assay; procedure, shortened: as §1
[22] = tested on: Mycolicibacterium smegmatis MC2 155; test: Inhibition of Multidrug resistance efflux pump in Mycobacterium smegmatis mc2 155 assessed as modulation of EtBr-mediated antibacterial activity measuring fractional inhibitory concentration index at 32 mg/L after 72 hrs by MTT assay; procedure, shortened: as §1
[23] = tested on: Mycolicibacterium smegmatis MC2 155; test: Inhibition of Multidrug resistance efflux pump in Mycobacterium smegmatis mc2 155 assessed as modulation of rifampicin-mediated antibacterial activity measuring fractional inhibitory concentration index at 32 mg/L after 72 hrs by MTT assay; procedure, shortened: as §1

SMILES: CN(C)CCCN1c2ccccc2Sc2ccc(Cl)cc21 [CHLORPROMAZINE]
- MIC [1]: 64 µg/mL (≈ 201 µM)

SMILES: CC/C=C\C/C=C\C/C=C\CCCCCCCC(=O)O [LINOLENIC ACID]
- MIC [1]: 8 µg/mL (≈ 28.7 µM)
- Ratio [2]: 4
- Ratio [3]: 1
- Ratio [4]: 4
- fold change (FC) [5]: 4
- fold change (FC) [6]: 4

SMILES: CCCCCCCCCCCCCCCC(=O)O [PALMITIC ACID]
- MIC [1]: 128 µg/mL (≈ 499 µM)
- Ratio [7]: 1
- Ratio [8]: 0.5

SMILES: O[C@@H](CCc1ccccc1)C[C@H](O)/C=C/c1ccccc1
- MIC [1]: ≥ 128 µg/mL
- Ratio [7]: 8
- Ratio [9]: 2
- Ratio [10]: 2
- Ratio [8]: 2
- Ratio [11]: 4
- fractional inhibitory concentration index (FICI) [12]: 0.25
- fractional inhibitory concentration index (FICI) [13]: 0.75
- RFU [14]: 16500
- normalized EtBr fluorescence relative to control [15]: 0.746
- fold change (FC) [5]: 4
- fold change (FC) [6]: 4

SMILES: O=C1C[C@@H](c2ccccc2)Oc2cc(O)cc(O)c21 [PINOCEMBRIN]
- MIC [1]: 128 µg/mL (≈ 499 µM)
- Ratio [7]: 4
- Ratio [9]: 1
- Ratio [10]: 2
- Ratio [8]: 1
- Ratio [11]: 2
- fractional inhibitory concentration index (FICI) [12]: 0.5
- fractional inhibitory concentration index (FICI) [13]: 1.5
- RFU [14]: 11200
- normalized EtBr fluorescence relative to control [15]: 0.765
- fold change (FC) [5]: 4
- fold change (FC) [16]: 2

SMILES: NNC(=O)c1ccncc1 [ISONIAZID]
- MIC [1]: 4 µg/mL (≈ 29.2 µM)

SMILES: CO[C@H]1/C=C/O[C@@]2(C)Oc3c(C)c(O)c4c(O)c(c(/C=N/N5CCN(C)CC5)c(O)c4c3C2=O)NC(=O)/C(C)=C\C=C\[C@H](C)[C@H](O)[C@@H](C)[C@@H](O)[C@@H](C)[C@H](OC(C)=O)[C@@H]1C [RIFAMPIN]
- MIC [1]: 32 µg/mL (≈ 38.9 µM)

SMILES: O=C(CCc1ccccc1)C[C@@H](O)/C=C/c1ccccc1
- MIC [1]: 64 µg/mL (≈ 228 µM)
- Ratio [17]: 8
- Ratio [18]: 2
- Ratio [19]: 1
- Ratio [20]: 1
- Ratio [21]: 4
- fractional inhibitory concentration index (FICI) [22]: 0.25
- fractional inhibitory concentration index (FICI) [23]: 0.75
- RFU [14]: 15100
- normalized EtBr fluorescence relative to control [15]: 0.72
- fold change (FC) [5]: 4
- fold change (FC) [6]: 4
